# Laboratory results reported in ChEMBL document CHEMBL4028805, “Phenylthiazole Antibacterial Agents Targeting Cell Wall Synthesis Exhibit Potent Activity in Vitro and in Vivo against Vancomycin-Resistant Enterococci” (J Med Chem, 2017).
# Calls of active or inactive are those of the source.
# Legend:
# [1] = tested on: Klebsiella pneumoniae; experiment: Antibacterial activity against Klebsiella pneumoniae BAA-1706 after 18 to 22 hrs in absence of colistin by broth microdilution method; format: functional
# [2] = tested on: Escherichia coli; experiment: Antibacterial activity against tolC deficient Escherichia coli assessed as cell shape defects at 25 ug/ml after 30 mins in presence of sucrose by FM4-64/DAPI/SYTOX Green staining-based deconvolution microscopic analysis; format: functional
# [3] = tested on: Enterococcus faecalis; experiment: Potentiation of vancomycin-induced antibacterial activity against Enterococcus faecalis HM-934 assessed as fold reduction in vancomycin MIC preincubated for 30 mins followed by vancomycin addition measured after 18 to 21 hrs; format: functional
# Procedure, shortened: (§1)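 VRE suspensions at 5×10^5 CFU/mL preincubated with compound at ½ × MIC for 30 min at room temperature. […] Fold reduction calculated as vancomycin MIC alone over MIC in combination.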
# [4] = tested on: Klebsiella pneumoniae; experiment: Antibacterial activity against Klebsiella pneumoniae BAA-1706 after 18 to 22 hrs in presence of 1/4 times MIC colistin by broth microdilution method; format: functional
# Procedure, shortened: (§2)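 Broth microdilution per CLSI guidelines. Gram-negatives grown in TSB. Each strain tested alone and again with colistin at ¼ × MIC to permeabilize the outer membrane. Plates incubated at 37 °C for 18–22 h. MIC read as the lowest concentration showing no visible growth.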
# [5] = tested on: Enterococcus faecium; experiment: Potentiation of vancomycin-induced antibacterial activity against Enterococcus faecium ATCC 700221 assessed as fold reduction in vancomycin MIC preincubated for 30 mins followed by vancomycin addition measured after 18 to 21 hrs; format: functional; procedure, shortened: as §1
# [6] = tested on: Enterococcus faecalis; experiment: Synergistic antimicrobial activity against Enterococcus faecalis ATCC 49532 after 20 hrs in presence of ciprofloxacin by checkerboard assay; format: functional
# Procedure, shortened: (§3)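 Checkerboard in TSB with a starting inoculum of 1×10^5 CFU/mL. Compound and antibiotic diluted from 2× or 4× MIC along perpendicular axes. Incubated 20 h at 37 °C. ΣFIC calculated: ≤0.5 synergy, >0.5 to <2 additive, 2–4 indifference, >4 antagonism.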
# [7] = tested on: Enterococcus faecium; experiment: Antibacterial activity against vancomycin-resistant Enterococcus faecium ATCC HM-968 after 14 serial passages measured after 18 hrs by broth microdillution method; format: functional
# Procedure, shortened: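 Multi-step selection over 14 passages in two weeks. McFarland 0.5 inoculum diluted 1:300 in TSB (E. faecalis) or BHI (E. faecium) to 1 × 10^5 CFU/mL. Each passage reinoculated at ~5 × 10^5 CFU/mL from the sub-inhibitory well of the previous plate. Compounds serially diluted in triplicate, incubated ≥18 h at 37 °C, MIC read visually. Resistance defined as >4-fold MIC rise.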
# [8] = tested on: Enterococcus faecalis; experiment: Antibacterial activity against Enterococcus faecalis ATCC 31975 at 4 to 8 times MIC after 48 hrs by broth microdillution method; format: functional
# Procedure, shortened: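 Single-step resistance selection. Cultures of 5 × 10^8 to 5 × 10^10 CFU/mL spread on TSA containing compound at 2×, 4× or 8× MIC and incubated aerobically at 37 °C for 48 h. Colony MICs rechecked by broth microdilution. Frequency calculated as resistant colonies per inoculum.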
# [9] = tested on: Enterobacter cloacae; experiment: Antibacterial activity against Enterobacter cloacae BAA-1154 after 18 to 22 hrs in presence of 1/4 times MIC colistin by broth microdilution method; format: functional; procedure, shortened: as §2
# [10] = tested on: Acinetobacter baumannii; experiment: Antibacterial activity against Acinetobacter baumanii ATCC 19606 after 18 to 22 hrs in presence of 1/4 times MIC colistin by broth microdilution method; format: functional; settings: ATCC 19606 = CIP 70.34 = JCM 6841; procedure, shortened: as §2
# [11] = tested on: Enterococcus faecalis; experiment: Synergistic antimicrobial activity against Enterococcus faecalis ATCC 51299 after 20 hrs in presence of doxycycline by checkerboard assay; format: functional; procedure, shortened: as §3
# [12] = tested on: Enterococcus faecalis; experiment: Potentiation of gentamicin-induced antibacterial activity against Enterococcus faecalis ATCC 51299 assessed as gentamicin MIC preincubated for 30 mins followed by gentamicin addition measured after 18 to 21 hrs; format: functional
# Procedure, shortened: (§4)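 Enterococcal suspensions at 5×10^5 CFU/mL preincubated with compound at ½ × MIC for 30 min at room temperature.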
# [13] = tested on: Enterococcus faecium; experiment: Bactericidal activity against vancomycin-resistant Enterococcus faecium ATCC 700221 assessed as bacterial regrowth at 4 times MIC after 22 hrs by time-kill assay; format: functional
# Procedure, shortened: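 Late-log cells diluted to ~5 × 10^6 CFU/mL and exposed in triplicate to 4 × MIC, in TSB (E. faecalis HM-201) or BHI (E. faecium ATCC 700221) at 37 °C. Sampled at 0, 2, 4, 6, 8, 10, 12 and 24 h, diluted serially in PBS and plated on TSA or BHI agar. CFU/mL counted after 18–22 h. DMSO served as negative control.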
# [14] = tested on: Acinetobacter baumannii; experiment: Antibacterial activity against Acinetobacter baumanii ATCC 19606 after 18 to 22 hrs in absence of colistin by broth microdilution method; format: functional; settings: ATCC 19606 = CIP 70.34 = JCM 6841; procedure, shortened: as §2
# [15] = tested on: Enterococcus faecalis; experiment: Synergistic antimicrobial activity against Enterococcus faecalis ATCC 51299 after 20 hrs in presence of ciprofloxacin by checkerboard assay; format: functional
# Procedure, shortened: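 Checkerboard assay. McFarland 0.5 suspension diluted in TSB to 1 × 10^5 CFU/mL. Compound diluted along one plate axis and antibiotic along the other, each starting at 2× or 4× MIC. Incubated 20 h at 37 °C, MIC read as no visible growth. Synergy defined as ΣFIC ≤0.5, additive >0.5 to <2, indifferent 2–4, antagonistic >4.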
# [16] = tested on: Enterococcus faecium; experiment: Potentiation of gentamicin-induced antibacterial activity against Enterococcus faecium ATCC 700221 assessed as gentamicin MIC preincubated for 30 mins followed by gentamicin addition measured after 18 to 21 hrs; format: functional; procedure, shortened: as §4
# [17] = Inhibition of Escherichia coli UPPP expressed in Escherichia coli C41(DE3) using FPP as substrate preincubated for 15 mins followed by substrate addition measured after 20 mins by malachite green assay
# Procedure, shortened: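 Purified E. coli UPPP (0.125 μM) preincubated 15 min at room temperature with inhibitor (300 to 0.8 μM) in 50 mM HEPES, 150 mM NaCl, 10 mM MgCl2, 0.02% DDM, pH 7.5. Then 35 μM FPP added, 20 min at 37 °C. Released phosphate measured by malachite green at 620 nm after 30 min. IC50 from dose-response curves. Bacitracin used as control.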
# [18] = Induction of proton motive force collapse in Escherichia coli inverted membrane vesicle in presence of ATP-driven PMF generation system by ACMA-based fluorescence assay; format: functional, cell membranes
# Procedure, shortened: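 E. coli inverted membrane vesicles (0.1 mg/mL membrane protein) with 2 μM ACMA and 0.5 mM ATP or succinate, in 10 mM HEPES-KOH, 5 mM MgSO4, 100 mM KCl, pH 7.5. Proton gradient followed by ACMA fluorescence (ex 410/em 480 nm). EC50 taken from dose-response curves. CCCP used as reference uncoupler.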
# [19] = tested on: Escherichia coli; experiment: Antibacterial activity against tolC deficient Escherichia coli assessed as formation of spheroplasts at 25 ug/ml after 2 hrs by FM4-64/DAPI/SYTOX green staining-based deconvolution microscopic analysis; format: functional
# [20] = tested on: Caenorhabditis elegans; experiment: Toxicity in Caenorhabditis elegans AU37 assessed as worm survival at 20 ug/ml after 24 hrs by microscopic analysis; settings: caenorhabditis elegans, 24 h
# Procedure, shortened: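 Adult C. elegans AU37, 15–20 per well, exposed in triplicate to 10 or 20 μg/mL, with sterile water as negative control. Viability checked by microscopy. Result reported as percent viable worms after 24 h exposure.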
structure (smiles),measurement,setting,value
CCCCc1ccc(-c2nc(C)c(/C(C)=N/NC(=N)N)s2)cc1,MIC,[1],16 µg/mL
same,Activity,[2],Active
same,Activity,[3],inactive
same,MIC,[4],1 µg/mL
same,fold change (FC),[5],256
same,fractional inhibitory concentration index (FICI),[6],0.63 - 1
same,Activity,[7],Active
same,Activity,[8],Active
same,MIC,[9],1 µg/mL
same,MIC,[10],1 µg/mL
same,fractional inhibitory concentration index (FICI),[11],2
same,Activity,[12],inactive
same,Activity,[13],Active
same,MIC,[14],8 µg/mL
same,fractional inhibitory concentration index (FICI),[15],0.5
same,Activity,[16],inactive
same,IC50,[17],6 µM
same,EC50,[18],12 µM
same,Activity,[19],Active
same,Activity,[20],Non-Toxic
